Common to all, as to format: cell-based
Experiment [1] has as its system NR1wt/NR2D-ΔNTD receptors. Nature of the experiment: Kinetics of inhibition by MK-801, oocyte voltage-clamp. To be noted: trace of Fig. 1f.
The subject of experiment [2] is NR1wt/NR2A-(2D NTD+L) receptors. Described as above. To be noted: NR2A-(2D NTD+L) vs NR2Awt.
Experiment [3] concerns NR1wt/NR2D-(2A NTD+L) receptors. The experiment is described as above. As to conditions: trace of Fig. 1f.
Experiment [4] deals with T1, NR1wt/NR2Dwt receptors (Rattus norvegicus, UniProt P35439+Q62645). The experiment is described as above. As to conditions: trace of Fig. 1f.
The next experiment deals with NR1-A652C/NR2D receptors (Homo sapiens, UniProt O15399+Q05586, A652C). Nature of the experiment: MTSEA-induced potentiation of currents. As to conditions: NR2D-containing receptors (NR1-A652C).
For experiment [5], the system named is NR1-A652C/NR2A-(2D NTD+L) receptors. Nature of the experiment: MTSEA-induced potentiation of currents. As to conditions: NR2A-(2D NTD+L) vs NR2Awt.
The test system of experiment [6] is NR1-A652C/NR2D-ΔNTD receptors. In words: MTSEA-induced potentiation of currents. To be noted: NR2D-ΔNTD vs NR2D.
In experiment [7] the test system is receptors incorporating NR1wt and NR2Awt, NR2Bwt, NR2Dwt, NR2B-(2A NTD), NR2B-(2A NTD+L) or NR2D-(2A NTD+L). Nature of the experiment: Zinc sensitivity. As to conditions: zinc dose-response, all constructs of Fig. 3a. The gist of the method:
(§1)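 Two-electrode voltage clamp was run at −60 mV at room temperature on oocytes nuclear-injected with NR1 and NR2 cDNAs (10 ng/µl, 1:1). […] Free zinc was buffered with tricine 10 mM (1 nM–1 µM) or ADA 1 mM (0.1–100 nM), and "0" zinc contained 10 µM DTPA. Dose-response curves gave IC50 and maximal inhibition.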

For experiment [8], the target named is NR1wt/NR2B-(2A NTD) receptors. Nature of the experiment: Zinc sensitivity. The gist of the method: as §1
Experiment [9] addresses NR1wt/NR2B-(2A NTD+L) receptors. In words: Zinc sensitivity. The gist of the method:
as §1

The next experiment deals with NR1wt/NR2Awt receptors (Homo sapiens, UniProt Q05586+Q12879). Nature of the experiment: Zinc sensitivity. The gist of the method:
as §1

The target of a further experiment is NR1wt/NR2Bwt receptors (Homo sapiens, UniProt Q05586+Q13224). Nature of the experiment: Zinc sensitivity. The gist of the method:
as §1

Experiment [10] deals with T1, NR1wt/NR2Dwt receptors. Nature of the experiment: Zinc sensitivity. In short, it runs like this: as §1
In experiment [11] the target is NR1wt/NR2D-(2A NTD+L) receptors. Nature of the experiment: Zinc sensitivity. The gist of the method: as §1

T1 sequence (Q62645 28-1323, other chains not shown): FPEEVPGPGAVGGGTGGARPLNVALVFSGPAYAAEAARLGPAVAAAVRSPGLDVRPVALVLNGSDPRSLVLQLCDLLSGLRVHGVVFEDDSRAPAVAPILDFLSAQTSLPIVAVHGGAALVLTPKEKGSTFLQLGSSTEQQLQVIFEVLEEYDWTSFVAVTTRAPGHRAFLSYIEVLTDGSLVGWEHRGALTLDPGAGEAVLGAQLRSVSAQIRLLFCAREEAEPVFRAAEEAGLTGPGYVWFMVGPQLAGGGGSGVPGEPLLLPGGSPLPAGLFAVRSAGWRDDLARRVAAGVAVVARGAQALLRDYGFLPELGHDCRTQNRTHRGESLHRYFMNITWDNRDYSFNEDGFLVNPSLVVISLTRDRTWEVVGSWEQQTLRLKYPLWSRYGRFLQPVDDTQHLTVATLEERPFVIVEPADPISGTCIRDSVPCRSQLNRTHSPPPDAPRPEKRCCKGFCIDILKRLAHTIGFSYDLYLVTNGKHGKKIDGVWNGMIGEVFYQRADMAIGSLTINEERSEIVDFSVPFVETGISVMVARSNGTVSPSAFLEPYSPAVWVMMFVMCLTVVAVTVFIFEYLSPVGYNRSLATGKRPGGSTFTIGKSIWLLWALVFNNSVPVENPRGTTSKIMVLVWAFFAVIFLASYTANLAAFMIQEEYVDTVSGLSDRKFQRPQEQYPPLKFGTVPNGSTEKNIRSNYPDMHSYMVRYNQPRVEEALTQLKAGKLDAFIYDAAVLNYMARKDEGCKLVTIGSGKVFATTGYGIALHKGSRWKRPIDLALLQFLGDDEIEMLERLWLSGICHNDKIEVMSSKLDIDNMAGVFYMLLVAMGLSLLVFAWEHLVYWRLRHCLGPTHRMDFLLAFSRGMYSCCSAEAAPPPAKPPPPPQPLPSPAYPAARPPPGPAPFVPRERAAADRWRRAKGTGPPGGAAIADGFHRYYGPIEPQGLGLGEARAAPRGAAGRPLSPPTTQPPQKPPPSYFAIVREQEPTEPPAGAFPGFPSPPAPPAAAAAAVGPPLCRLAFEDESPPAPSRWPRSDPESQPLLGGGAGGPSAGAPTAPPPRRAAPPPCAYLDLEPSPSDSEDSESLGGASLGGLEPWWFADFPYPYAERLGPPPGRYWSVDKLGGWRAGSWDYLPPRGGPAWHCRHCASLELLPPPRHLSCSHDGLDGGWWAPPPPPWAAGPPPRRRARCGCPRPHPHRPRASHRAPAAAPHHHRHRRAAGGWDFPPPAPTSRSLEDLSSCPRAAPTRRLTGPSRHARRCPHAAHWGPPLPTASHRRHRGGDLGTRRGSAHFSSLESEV
NR1wt/NR2Bwt receptors, sequence (Q13224 27-1484, other chains not shown): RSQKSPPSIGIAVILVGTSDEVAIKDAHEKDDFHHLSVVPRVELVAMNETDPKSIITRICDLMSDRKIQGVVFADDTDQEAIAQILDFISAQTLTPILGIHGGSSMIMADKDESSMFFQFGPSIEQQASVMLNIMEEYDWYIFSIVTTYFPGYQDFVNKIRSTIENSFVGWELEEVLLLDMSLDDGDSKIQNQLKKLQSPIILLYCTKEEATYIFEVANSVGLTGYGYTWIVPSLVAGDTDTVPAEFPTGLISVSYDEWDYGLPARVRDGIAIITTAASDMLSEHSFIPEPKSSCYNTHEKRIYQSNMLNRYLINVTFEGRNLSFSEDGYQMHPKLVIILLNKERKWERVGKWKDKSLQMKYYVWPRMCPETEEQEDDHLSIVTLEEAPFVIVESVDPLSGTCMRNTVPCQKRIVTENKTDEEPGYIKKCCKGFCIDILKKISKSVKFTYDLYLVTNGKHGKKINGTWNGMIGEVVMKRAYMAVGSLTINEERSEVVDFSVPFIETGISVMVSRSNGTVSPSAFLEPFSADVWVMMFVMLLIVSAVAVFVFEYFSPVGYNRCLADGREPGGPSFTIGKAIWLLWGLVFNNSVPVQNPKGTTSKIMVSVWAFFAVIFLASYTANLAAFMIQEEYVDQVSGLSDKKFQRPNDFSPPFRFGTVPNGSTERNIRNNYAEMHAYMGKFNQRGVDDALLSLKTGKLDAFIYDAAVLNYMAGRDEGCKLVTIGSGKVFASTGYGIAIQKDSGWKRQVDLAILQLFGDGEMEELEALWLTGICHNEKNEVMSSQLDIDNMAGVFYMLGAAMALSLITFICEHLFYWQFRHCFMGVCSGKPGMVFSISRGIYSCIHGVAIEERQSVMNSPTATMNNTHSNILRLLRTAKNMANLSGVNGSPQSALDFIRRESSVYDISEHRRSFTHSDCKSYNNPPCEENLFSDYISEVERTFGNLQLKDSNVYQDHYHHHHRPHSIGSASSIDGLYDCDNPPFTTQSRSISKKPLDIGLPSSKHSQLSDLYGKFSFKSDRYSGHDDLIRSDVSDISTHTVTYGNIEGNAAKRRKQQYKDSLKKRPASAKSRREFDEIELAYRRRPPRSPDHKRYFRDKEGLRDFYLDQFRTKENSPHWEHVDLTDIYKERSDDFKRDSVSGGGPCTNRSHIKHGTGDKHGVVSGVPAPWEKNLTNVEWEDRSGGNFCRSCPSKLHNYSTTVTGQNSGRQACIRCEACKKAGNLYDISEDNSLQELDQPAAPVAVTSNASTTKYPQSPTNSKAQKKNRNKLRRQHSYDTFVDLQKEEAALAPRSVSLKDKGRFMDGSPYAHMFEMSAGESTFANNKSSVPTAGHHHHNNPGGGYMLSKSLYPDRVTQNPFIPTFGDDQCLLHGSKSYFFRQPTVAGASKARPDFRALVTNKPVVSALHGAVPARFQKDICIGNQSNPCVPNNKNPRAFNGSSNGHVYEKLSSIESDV
NR1wt/NR2Awt receptors, sequence (Q12879 23-1464, other chains not shown): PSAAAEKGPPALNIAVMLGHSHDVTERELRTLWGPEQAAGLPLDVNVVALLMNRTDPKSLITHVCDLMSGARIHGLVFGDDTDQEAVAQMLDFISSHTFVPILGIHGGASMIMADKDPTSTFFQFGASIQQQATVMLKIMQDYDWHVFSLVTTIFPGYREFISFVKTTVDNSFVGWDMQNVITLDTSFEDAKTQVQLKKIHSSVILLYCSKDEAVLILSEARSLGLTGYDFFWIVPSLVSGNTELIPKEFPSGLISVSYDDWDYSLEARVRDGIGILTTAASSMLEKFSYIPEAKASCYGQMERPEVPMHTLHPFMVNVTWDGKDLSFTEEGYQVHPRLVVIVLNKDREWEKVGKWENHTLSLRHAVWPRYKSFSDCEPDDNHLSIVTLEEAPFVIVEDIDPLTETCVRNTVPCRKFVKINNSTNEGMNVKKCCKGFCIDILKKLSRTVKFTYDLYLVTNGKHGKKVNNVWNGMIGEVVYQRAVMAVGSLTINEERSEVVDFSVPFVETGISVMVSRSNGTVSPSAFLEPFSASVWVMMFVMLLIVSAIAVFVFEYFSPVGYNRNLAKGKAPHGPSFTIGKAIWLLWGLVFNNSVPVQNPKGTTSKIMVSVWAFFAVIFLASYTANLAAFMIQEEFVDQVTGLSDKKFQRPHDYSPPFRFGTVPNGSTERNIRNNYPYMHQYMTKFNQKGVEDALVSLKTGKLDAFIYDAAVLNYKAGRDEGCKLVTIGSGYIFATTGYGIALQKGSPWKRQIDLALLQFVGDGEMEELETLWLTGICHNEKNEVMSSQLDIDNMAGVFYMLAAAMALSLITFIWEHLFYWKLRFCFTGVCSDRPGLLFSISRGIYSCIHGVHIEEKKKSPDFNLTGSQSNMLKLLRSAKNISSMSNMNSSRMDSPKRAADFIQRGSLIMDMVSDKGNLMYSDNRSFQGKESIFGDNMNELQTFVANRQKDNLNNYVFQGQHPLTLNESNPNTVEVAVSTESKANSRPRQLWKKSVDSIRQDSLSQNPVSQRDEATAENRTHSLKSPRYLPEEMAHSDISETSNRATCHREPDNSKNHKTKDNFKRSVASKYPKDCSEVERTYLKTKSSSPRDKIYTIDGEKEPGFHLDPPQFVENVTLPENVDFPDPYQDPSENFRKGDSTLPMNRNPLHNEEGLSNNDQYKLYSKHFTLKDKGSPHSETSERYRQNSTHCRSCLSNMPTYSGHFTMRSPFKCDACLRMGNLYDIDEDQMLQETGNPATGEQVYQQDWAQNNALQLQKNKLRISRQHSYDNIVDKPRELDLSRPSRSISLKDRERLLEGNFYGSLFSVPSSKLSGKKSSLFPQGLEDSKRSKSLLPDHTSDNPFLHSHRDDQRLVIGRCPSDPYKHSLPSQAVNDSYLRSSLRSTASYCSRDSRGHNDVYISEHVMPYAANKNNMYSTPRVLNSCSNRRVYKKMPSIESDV

Take `C[C@]12N[C@H](Cc3ccccc31)c1ccccc12` [MK-801]: the results for the “τon of inhibition by MK-801” value (in experiment [1]; in experiment [3]; on NR1wt/NR2Dwt receptors [4]) were 5.7 s, 1.6 s and 32 s, respectively. Moreover, the “MK-801 inhibition slower than at NR2Awt-containing receptors” value in [2] stood at 15 fold.

`Br.CS(=O)(=O)SCCN` [MTSEA, 2-aminoethylmethanethiosulfonatehydrobromide]: the MTSEA-induced potentiation on NR1-A652C/NR2D receptors is ~ 300 fold. Moreover, the “Higher MTSEA-potentiation than NR2Awt-containing receptors” value in experiment [5] was 17 fold. Also, in experiment [6], the “Decrease in MTSEA potentiation on deleting the NR2D-NTD” value amounted to 4 fold.

As to `[Zn+2]` [Zinc, zinc], the nH in [7] is listed as 0.9–1.2. Further, the IC50 was determined as 0.2 nM in [8]; 5.4 nM in [9]; 7.5 nM at NR1wt/NR2Awt receptors; 720 nM against NR1wt/NR2Bwt receptors; 7800 nM on NR1wt/NR2Dwt receptors [10]; 1.5 nM in [11]. Moreover, the Inhibmax in experiment [8] amounted to 83%; in [9], 86%; at NR1wt/NR2Awt receptors, 81%; on NR1wt/NR2Bwt receptors it was 98%; at NR1wt/NR2Dwt receptors [10], 100%; in experiment [11], 90%.

Values taken from publication PMC2711440 (Nature, 2009).
